A short description of test [1]: Binding affinity for Inositol 1,4,5-trisphosphate kinase. The procedure, abridged: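 Crude rat brain Ins(1,4,5)P3 3-kinase; inhibition of [3H]Ins(1,4,5)P3 phosphorylation measured; Km for Ins(1,4,5)P3 0.6 μM; Ki determined by a previously described method.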
The nature of test [2]: (§1) Competitive inhibition of human erythrocyte membrane Ins(1,4,5)P3 5-phosphatase. The procedure, abridged: (§2)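 Ins(1,4,5)P3 5-phosphatase from human erythrocyte membrane; Ki determined by a previously described method, taken as the mean of at least three experiments.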
A short description of test [3]: Tested for binding affinity against Ins(1,4,5)-P3 5-phosphatase. More on the design: species or system Homo sapiens.
Test [4] is described as follows: Tested for binding affinity against human erythrocyte 5-phosphatase.
A short description of test [5]: Competitive inhibition of Inositol 1,4,5-trisphosphate 5-phosphatase. More on the design: species or system Homo sapiens.
The species entered for test [6] is Homo sapiens. The test can be described thus: Tested for Ca+2 potency in human neuroblastoma cells. It is filed as functional. Summed up:
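Ca2+ release from intracellular stores measured in electrically permeabilized human neuroblastoma cells; potency expressed as EC50.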

For test [7], the species on record is Homo sapiens. The test is described as §1. The procedure, abridged: as §2

Where “and” joins values, the source holds several entries; their conditions need not be identical. Equal values may be shown once.

The Ki is the equilibrium dissociation constant of an inhibitor or competing ligand from its target. Read a high Ki as a looser hold on the target. For `OC1C(O)C(OP(O)(O)=S)C(OP(O)(O)=S)C(O)C1OP(O)(O)=S` (stereo in doubt), the values for the Ki in test [1] and in test [2] were 1.46 µM and 1.7 µM, respectively. For `OC1C(OP(O)(O)=S)C(O)C(OP(O)(O)=S)C(O)C1OP(O)(O)=S` (configuration not stated), in test [3], the Ki is 0.43 µM. `O=C(O)C(COP(=O)(O)O)OP(=O)(O)O` (configuration not stated): in test [4], the inhibition constant Ki was 350 µM and 978 µM. In general, EC50 refers to the midpoint of the concentration-response curve. A lower EC50 goes with a more potent agent. By Km is commonly meant the substrate concentration at which the rate is half of its maximum. Consider `O=P(O)(O)O[C@@H]1[C@H](O)[C@H](O)[C@@H](OP(=O)(O)O)[C@H](OP(=O)(O)O)[C@H]1O` [INS(1,4,5)P3], for which the figures for the Ki in test [5] and in test [4] were 39 µM and 124 µM, respectively. For the same compound, in the test filed under Homo sapiens [6], the EC50 was 0.12 µM. In the test listed under Homo sapiens [7], the Km was 40 µM. With `O=P(O)(O)O[C@H]1[C@H](O)[C@@H](OP(=O)(O)O)[C@H](O)[C@@H](OP(=O)(O)O)[C@H]1O`, in test [5], the Ki was 45 µM. In test [3], `OC1C(O)C(OP(O)(O)=S)C(OP(O)(O)=S)C(O)C1OP(O)(O)=S` (configuration not stated) yielded a Ki of 0.5 µM. In other words, the sub-micromolar range.

Take `OC1C(O)C(OP(O)(O)=S)C(OP(O)(O)=S)C(O)C1OP(O)(O)=S` (stereo in doubt; 24): the Ki in test [1] amounted to 247 µM; in test [4], 0.3 µM.

(Values after ChEMBL document CHEMBL1127686, “Synthesis of selective non-Ca(2+)-mobilizing inhibitors of D-myo-inositol 1,4,5-trisphosphate 5-phosphatase” (J Med Chem, 1994).)
